# Columns and labels:
# Rattus norvegicus [1] = experiment: Antiallergic activity in the passive cutaneous anaphylaxis (PCA) model in the rat was determined after oral administration; assay type: functional; settings: read-out: ID50 (the source's name)
# Summary of the method: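 Male Sprague-Dawley rats underwent a modified Ovary PCA screen, with challenge 24 h after sensitization. Compounds were solubilized in aqueous NaHCO3 when possible; otherwise they were suspended in aqueous sodium citrate containing Tween 40/sodium carboxymethylcellulose. Dosing was oral, 10 min prior to antigen challenge.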
# Rattus norvegicus [2] = experiment: Antiallergic activity in the passive cutaneous anaphylaxis (PCA) model in the rat was determined after iv administration; assay type: functional; settings: read-out: ID50 (the source's name)
# Summary of the method: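 Rat PCA screen (modified Ovary method) in male Sprague-Dawley rats, with a 24 h interval between sensitization and antigen challenge. Compounds were dissolved in aqueous NaHCO3 where possible; otherwise they were suspended in aqueous sodium citrate with Tween 40/sodium carboxymethylcellulose. Dosing was intravenous, 1 min before antigen challenge.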
Compound,ED50 (Rattus norvegicus [1]),ED50 (Rattus norvegicus [2])
C=CCOc1ccccc1-c1ncc(-c2nn[nH]n2)c(O)n1,0.24 mg/kg,
CC(C)Oc1ccccc1-c1ncc(-c2nn[nH]n2)c(O)n1,0.04 mg/kg,0.02 mg/kg
CCCOc1ccc(N(C)C)cc1-c1ncc(-c2nn[nH]n2)c(O)n1,0.4 mg/kg,
CCCOc1ccc([N+](=O)[O-])cc1-c1ncc(-c2nn[nH]n2)c(O)n1,5 mg/kg,
Oc1nc(-c2ccccc2)ncc1-c1nn[nH]n1,100 mg/kg,
COc1ccccc1-c1ncc(-c2nn[nH]n2)c(O)n1,0.1 mg/kg,
CC(C)COc1ccccc1-c1ncc(-c2nn[nH]n2)c(O)n1,0.1 mg/kg,
CCCCOc1ccccc1-c1ncc(-c2nn[nH]n2)c(O)n1,0.07 mg/kg,
CCCOc1ccccc1-c1ncc(-c2nn[nH]n2)c(O)n1,0.04 mg/kg,0.004 mg/kg
Oc1nc(-c2ccccc2OCC2CC2)ncc1-c1nn[nH]n1,0.07 mg/kg,
CCCOc1ccc(N)cc1-c1ncc(-c2nn[nH]n2)c(O)n1,0.1 mg/kg,
CCOc1ccccc1-c1ncc(-c2nn[nH]n2)c(O)n1,0.09 mg/kg,0.02 mg/kg
CCC(C)Oc1ccccc1-c1ncc(-c2nn[nH]n2)c(O)n1 (stereo not given),0.05 mg/kg,
CCCOc1ccc(OC)cc1-c1ncc(-c2nn[nH]n2)c(O)n1,0.03 mg/kg,
O=C([O-])c1cc(=O)c2c(OCC(O)COc3cccc4oc(C(=O)[O-])cc(=O)c34)cccc2o1.[Na+].[Na+] [CROMOLYN SODIUM],> 30 mg/kg,0.3 mg/kg
CCCCCOc1ccccc1-c1ncc(-c2nn[nH]n2)c(O)n1,0.4 mg/kg,

# — ChEMBL document CHEMBL1121946, “Antiallergy agents. 2. 2-Phenyl-5-(1H-tetrazol-5-yl)pyrimidin-4(3H)-ones” (1982)
